# V1aR counter – counter-screen for oxytocin receptor agonists: human V1a receptor agonists. P37288. CHO-V1R cells, Fluo-8 calcium fluorescence, agonist mode; 0% DMSO, 100% 3 nM vasopressin. activation, % at 3 µM. hit rate 0.25% among 320,000. AID 2797;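 active = activation above the mean activation of all tested compounds plus 3 SD, per screening run, cut at about 20% in these data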;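 also: signal is peak over basal fluorescence ratio across a 100 second FLIPR read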
# Target sequence (P37288 whole entry, looked up): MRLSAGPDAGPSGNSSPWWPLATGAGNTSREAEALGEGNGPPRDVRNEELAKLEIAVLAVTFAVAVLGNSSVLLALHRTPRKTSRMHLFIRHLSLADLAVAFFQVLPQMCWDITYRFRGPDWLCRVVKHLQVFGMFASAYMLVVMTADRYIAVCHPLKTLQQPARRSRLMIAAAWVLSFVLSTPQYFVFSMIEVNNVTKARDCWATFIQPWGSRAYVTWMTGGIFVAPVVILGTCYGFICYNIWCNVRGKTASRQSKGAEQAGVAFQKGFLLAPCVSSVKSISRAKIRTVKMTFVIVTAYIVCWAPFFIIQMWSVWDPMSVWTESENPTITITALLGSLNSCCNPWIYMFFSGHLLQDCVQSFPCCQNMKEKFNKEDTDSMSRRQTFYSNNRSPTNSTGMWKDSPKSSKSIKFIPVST
# OXTR agonist – activates the human oxytocin receptor | CHO-OTR cells, Fluo-8 calcium fluorescence; normalized: DMSO 0%, oxytocin 100% | hit rate 0.32% among 320,000 | P30559 | activation, % at 3 µM;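 active = activation above the mean of all tested compounds plus 3 SD, cutoff set per screening run, cut at about 20% in these data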;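 also: peak over basal fluorescence ratio from a 100 s FLIPR kinetic read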
# OXTR potentiator – potentiates the human oxytocin receptor response. activation, % at 3 µM. hit rate 0.061% among 320,000. P30559. CHO-OTR cells, Fluo-8 calcium fluorescence, potentiator mode; 0% = oxytocin EC15, 100% = EC100;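 active = activation above that plate's cutoff, the mean activation of tested compounds plus 3 SD, cut at about 6.6% in these data, passing the limit was not always enough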;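 also: 100% uses oxytocin at 75 nM as the full agonist control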
#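 Material: human OTR in CHO cells. Compound: 3.0 µM, one dose. Timing: compound 6 min at room temperature before oxytocin, 100 s read. Evaluation: % activation of max/min ratio relative to oxytocin controls. Replication: single well per compound, singlicate. Signal: Fluo-8 calcium dye fluorescence.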
# TAAR1 antagonist – human TAAR1 antagonism. AID 624466. inhibition, % at 3 µM. Q96RJ0. hit rate 1.5% among 360,000. CHO RD-HGA16 TAAR1, Fluo-8 calcium fluorescence, antagonist;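 active = inhibition above a per-plate cutoff, the mean inhibition of test compounds on that plate plus 3 SD, cut at about 49% in these data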;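 also: 0% = DMSO plus EC80 beta-PEA response and 100% = DMSO alone without agonist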
# Target sequence (Q96RJ0 whole entry, looked up): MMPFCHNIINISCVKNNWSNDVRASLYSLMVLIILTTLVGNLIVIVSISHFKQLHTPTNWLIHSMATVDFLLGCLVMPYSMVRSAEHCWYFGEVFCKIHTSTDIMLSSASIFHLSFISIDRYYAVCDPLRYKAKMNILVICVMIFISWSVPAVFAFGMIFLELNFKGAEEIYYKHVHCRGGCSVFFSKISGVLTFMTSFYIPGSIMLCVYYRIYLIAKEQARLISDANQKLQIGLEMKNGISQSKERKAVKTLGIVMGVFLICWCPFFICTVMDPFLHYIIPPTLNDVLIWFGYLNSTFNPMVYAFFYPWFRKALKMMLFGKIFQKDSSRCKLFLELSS
#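 Assay system: RD-HGA16 CHO cells with stable hTAAR1 and Gα16 / Reagent: EC80 β-phenethylamine stimulus / Doses: 3 µM, single point / Timing: dye loading 75 min at 37 °C, then 30 min room temperature / Measured by: Fluo-8 intracellular calcium dye fluorescence, real-time kinetic reads / Controls: vehicle wells and EC80 agonist wells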
# TAAR1 agonist – human TAAR1 agonism; hit rate 0.99% among 360,000; activation, % at 3 µM; CHO RD-HGA16 TAAR1, Fluo-8 calcium fluorescence; vehicle wells 0%, saturating PEA agonist 100%;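 active = activation above the mean activation of all test compounds in the run plus 3 SD, cut at about 38% in these data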
#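 Assay system – CHO-derived RD-HGA16 cells with stable Gα16 and human TAAR1 · Compound dosing – one-point dosing at 3 µM (nominal) · Incubation – 17-24 h seeding, 75 min 37 °C dye, 30 min RT · Measured by – kinetic Fluo-8 calcium fluorescence · Control set – DMSO vehicle as 0%, PEA at EC100 as 100% · Repeats – single well for each compound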
# OXTR ag confirm – human OXTR agonism, confirmation. shares compounds with OXTR agonist. CHO-OTR cells, Fluo-8 calcium fluorescence, agonist. activation, % at 3 µM. hit rate 20% among 390;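 active = mean activation above about 20% derived from the earlier single-dose screen, limit read from the data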;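 also: peak over minimum fluorescence ratio per well during a 100 second FLIPR read; 0% = DMSO alone and 100% = oxytocin high control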
# V1R ag counter 3x – activates V1a receptor in oxytocin agonist counter-screen. shares compounds with OXTR agonist. CHO-V1R cells, Fluo-8 calcium fluorescence. activation, % at 3 µM. hit rate 10% among 390;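 active = mean activation over triplicate exceeds the hit threshold set in the earlier primary screen, cut at about 20% in these data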;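 also: peak over basal fluorescence ratio within a 100 second read; 0% = DMSO alone and 100% = 3 nM vasopressin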
# OXTR pot cf – confirmation of human oxytocin receptor potentiators. shares compounds with OXTR potentiator. CHO-OTR cells, Fluo-8 calcium fluorescence, potentiation; scaled from low-dose to maximal oxytocin. activation, % at 3 µM. 180 tested, under 10 active. AID 434985;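 active = mean percent activation over triplicates above a cutoff set from solvent-only control plates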;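 also: compounds tested in the presence of an EC15 dose of oxytocin; 0% = EC15 oxytocin with DMSO and 100% = EC100 oxytocin with DMSO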
# TAAR1 ag conf – confirmation of human TAAR1 agonists. hit rate 82% among 2,400. shares compounds with TAAR1 agonist. AID 651783. activation, % at 3 µM. CHO RD-HGA16 TAAR1, Fluo-8 calcium fluorescence; scaled: DMSO 0%, maximal phenethylamine 100%;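 active = activation above a cutoff set at the run's mean compound activation plus 3 SD, cut at about 39% in these data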
# Ga16 ag counter – nonselective agonist in parental cells, TAAR1 agonist counter-screen | shares compounds with TAAR1 agonist | CHO-Ga16 parental, Fluo-8 calcium fluorescence; normalized to maximal ATP response, DMSO zero | activation, % at 3 µM | hit rate 50% among 2,400 | AID 651787;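 active = activation above the run cutoff, the mean activation over all tested wells plus 3 SD, cut at about 12% in these data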;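 also: 0% = DMSO wells and 100% = maximal ATP response on the peak over basal ratio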
# TAAR1 desensitize – TAAR1 response desensitization, agonist counter-screen. shares compounds with TAAR1 agonist. CHO RD-HGA16 hTAAR1, Fluo-8 calcium, beta-PEA response inhibition. inhibition, % at 3 µM. hit rate 46% among 2,400. AID 651951;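 active = inhibition above the run cutoff, the mean inhibition of all test compounds plus 3 SD, cut at about 49% in these data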;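 also: beta-PEA stimulus applied at its EC80; loss of beta-PEA calcium signal after compound pretreatment read as receptor desensitization; 0% = DMSO with beta-PEA at EC80 and 100% = DMSO alone without agonist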
# Ga16 nonsel ant – nonselective Ga16 antagonist in TAAR1 agonist counter-screen; shares compounds with TAAR1 agonist; inhibition, % at 3 µM; CHO-Ga16 ATP-induced calcium, Fluo-8 fluorescence; hit rate 39% among 2,400;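 active = inhibition above the plate's mean compound inhibition plus 3 SD, computed per plate, cut at about 22% in these data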;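 also: 0% = EC80 ATP with DMSO and 100% = DMSO wells without ATP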
# Starred values were filed as active, the others as inactive; . = no result shown. Sampled rows, rich in hits. Any-hit rate of the full collection: about 2.3%.
SMILES,V1aR counter,OXTR agonist,OXTR potentiator,TAAR1 antagonist,TAAR1 agonist,OXTR pot cf,others
COc1ccc2c(c1)CC/C(=C\c1ccc(OC)c(Cn3nc(C)cc3C)c1)C2=O,10,36*,-21,23,44*,.,OXTR ag confirm=8;V1R ag counter 3x=8
O=C(Nn1c(C2CCC2)nc2ccccc2c1=O)C1CCC1,-1,-2,13*,4,11,-8,
COc1ccc(/C=C/C(=O)NC(=S)NNC(=O)c2cccs2)cc1,17,26*,-35,73*,100*,.,OXTR ag confirm=6;V1R ag counter 3x=8;TAAR1 ag conf=69*;Ga16 ag counter=51*;TAAR1 desensitize=50*;Ga16 nonsel ant=41*
COc1ccc(S(=O)(=O)N2CCOCC2)cc1NC(=O)CN1C(=O)NC2(CCC(C)CC2)C1=O (stereo not drawn),.,.,.,-12,3,.,
CCc1cccc(C)c1N1C(=O)CC(C)(C)CC1=O,-1,0,-5,-36,4,.,
CC(C)(C)C(=O)COC(=O)C1CC(=O)N(c2ccccc2)C1 (stereo not drawn),1,1,6,10,0,.,
N#Cc1cn(-c2ccccc2)nc1-c1ccco1,-2,-2,13*,5,5,-3,
O=C(Nc1ccncc1)c1cc(C2CCCCN2C(=O)CCCc2ccccc2)on1 (stereo not drawn),.,.,.,17,16,.,
CSc1nc(-c2ccc(Cl)cc2)nn1S(=O)(=O)c1ccccc1,0,-1,0,.,.,.,Ga16 ag counter=11;Ga16 nonsel ant=-4
Cc1noc(C)c1COc1ccc(C(=O)N2CCC(C(N)=O)CC2)cc1,0,1,-6,-11,4,.,
CC1CCCN(C(=O)COC(=O)C2CCN(S(=O)(=O)c3c(Cl)cccc3Cl)CC2)C1 (stereo not drawn),3,2,-5,14,5,.,
Cc1cccc(-n2c(CNC(=O)Cc3ccccc3)n[nH]c2=S)c1,1,0,-5,-4,6,.,
CCOc1ccccc1Oc1c(C)oc2cc(OC(=O)c3ccco3)ccc2c1=O,0,-1,13*,-1,8,1,
Cc1ccc(NC(=O)CCc2c(C)nn(-c3ccc(N4CCCCC4)nn3)c2C)cc1,3,0,-9,-10,2,.,
COC(=O)c1sc(-c2ccc(Cl)cc2)cc1NC(=O)COCC(=O)O,1,0,-2,16,12,.,
Cc1cc(C)n(-c2cc(C(C)(C)C)nc3c(-c4ccc(Cl)cc4)cnn23)n1,4,0,13*,-32,37,7.8*,
O=c1cc(-c2c(F)c(F)c(F)c(F)c2F)oc2c(F)c(F)c(F)c(F)c12,-1,-2,19*,.,.,11*,
CCC(C)[C@H]1CNC(=S)N1CCc1cc(C(F)(F)F)cc(C(F)(F)F)c1 (stereo partly drawn),0,-2,-11,4,1,.,
c1ccc(-c2noc(CSc3nc4ccccc4o3)n2)cc1,-2,-1,13*,-3,12,-6,
O=C(/C=C/c1cccs1)Nc1ccncc1,-1,-1,13*,-7,4,2,
CC(=O)c1sc(NC(=O)C=C(C)C)nc1C,0,0,9.1*,-2,15,-9,
CCN1CCCC1CNC(=O)C(=O)Nc1cccc(OC)c1 (stereo not drawn),1,2,13*,-3,1,-4,
COc1ccc2cc(S(=O)(=O)N3CCOCC3)ccc2c1,1,0,11*,4,0,-4,
COc1ccc(-c2ncn(CCc3ccccc3OC)c2C(C)C)cc1,.,.,.,-1,15,.,
CCCCCCCCN1C(=O)[C@@H](CC(=O)NCCC(C)C)C[C@@]2(C(=O)OC)C1=C[C@H](C1CCCC1)O[C@@H]2C,.,.,.,-29,-1,.,
SMILES,V1aR counter,OXTR agonist,OXTR potentiator,TAAR1 antagonist,TAAR1 agonist,OXTR pot cf,others
COc1ccc([N+](=O)[O-])cc1-n1cccc1,0,0,13*,-11,-1,-7,
CC(C)[C@H](NS(=O)(=O)c1ccc2c(c1)OCCO2)C(=O)OCC(=O)Nc1ccccc1Cl,3,0,-6,17,8,.,
CCN(C(=O)c1cccs1)C1CCS(=O)(=O)C1 (stereo not drawn),.,.,.,-7,0,.,
O=C(O)c1ccccc1NC(=O)C1CCCO1 (stereo not drawn),0,1,12*,-20,-2,1,
COC(=O)C1CC(Cl)CN1c1ncc(C(F)(F)F)cc1Cl (stereo not drawn),-1,-3,16*,-2,0,-2,
Cn1c(=O)c2c(nc3n2CCCN3CCc2ccccc2)n(C)c1=O,1,0,-8,-18,3,.,
CN(Cc1nc2ccccc2c(=O)[nH]1)C(=O)c1ccccc1OCc1ccc(Cl)cc1,1,-2,-2,21,7,.,
CCOc1ccc(CN(C)C(=O)NNC(=O)c2ccc(C)cc2)cc1OC,0,-1,-7,-7,0,.,
CCOc1ccccc1Nc1nc(N)nc(CSc2nncn2C)n1,1,0,11*,3,6,-6,
COC(=O)CSc1ccsc1C(=O)O,1,1,-1,11,1,.,
O=C(O)COc1ccccc1/C=N/NC(=O)CSc1nnc(SCc2ccccc2)s1,0,1,4,-37,-1,.,
COc1ccc(Nc2nc(C(=O)N3CCc4ccccc4C3)cs2)cc1,-1,-2,-12,16,23,.,

# Screening results from PubChem.
